In ChEMBL document CHEMBL1629618, “SOS regulation of qnrB expression” (2009):

Assays:
Assay type in all cases: functional
Escherichia coli [1] = test: Induction of qnrB1 gene expression in lexA- and recA- positive Escherichia coli J53 at 0.2 ug/ml after 30 mins by quantitative PCR method relative to control
How it was run: (§1)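 Plasmid-bearing strains grown in triplicate in LB broth at 37°C to exponential phase. At OD600 0.08 to 0.1, mitomycin C 0.2 μg/ml was added, with one culture left untreated as control. RNA was stabilised, extracted and DNase-treated, then reverse-transcribed with gene-specific reverse primers for real-time qPCR. Levels were calculated by 2−ΔΔCT relative to the unsupplemented control. Experiments repeated at least twice.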

Escherichia coli [2] = test: Induction of qnrB4 gene expression in lexA- and recA- positive Escherichia coli J53 at 0.2 ug/ml after 30 mins by quantitative PCR method relative to control; how it was run: as §1
Escherichia coli [3] = test: Induction of qnrB4 gene expression in lexA- and recA- positive Escherichia coli AB1157 at 0.2 ug/ml after 30 mins by quantitative PCR method relative to control; how it was run: as §1
Escherichia coli [4] = test: Induction of qnrB4 gene expression in recA-positive Escherichia coli DM49 expressing protease-resistant lexA at 0.2 ug/ml after 30 mins by quantitative PCR method relative to control; how it was run: as §1
Escherichia coli [5] = test: Induction of qnrB4 gene expression in lexA- and recA- positive Escherichia coli J53 at 0.2 ug/ml after 15 mins by quantitative PCR method relative to control; how it was run: as §1
Escherichia coli [6] = test: Induction of qnrB4 gene expression in recA-positive lexA deficient Escherichia coli AB1157 expressing deffective lexA gene at 0.2 ug/ml after 30 mins by quantitative PCR method relative to control; how it was run: as §1
Escherichia coli [7] = test: Induction of qnrB1 gene expression in lexA- and recA- positive Escherichia coli J53 at 0.2 ug/ml after 15 mins by quantitative PCR method relative to control; how it was run: as §1
Escherichia coli [8] = test: Induction of qnrA1 gene expression in lexA- and recA- positive Escherichia coli J53 at 0.2 ug/ml after 30 mins by quantitative PCR method relative to control; how it was run: as §1

CO[C@@]12[C@H](COC(N)=O)C3=C(C(=O)C(C)=C(N)C3=O)N1C[C@@H]1N[C@@H]12 [MITOMYCIN]
fold change (FC) (Escherichia coli [1]): 2.8 | fold change (FC) (Escherichia coli [2]): 7.9 | fold change (FC) (Escherichia coli [3]): 2 | fold change (FC) (Escherichia coli [4]): 1 | fold change (FC) (Escherichia coli [5]): 8.2 | fold change (FC) (Escherichia coli [6]): 1 | fold change (FC) (Escherichia coli [7]): 2.6 | fold change (FC) (Escherichia coli [8]): 0.9
